{"source": "ChEMBL document CHEMBL4376814", "about": "“Novel cyclin-dependent kinase 9 (CDK9) inhibitor with suppression of cancer stemness activity against non-small-cell lung cancer” (Eur J Med Chem, 2019)", "key": {"MCF7": {"tested_on": "MCF7", "assay": "Antiproliferative activity against human MCF7 cells assessed as inhibition of cell viability at 500 nM after 72 hrs by CCK-8 assay relative to control", "type": "functional", "conditions": "MCF7, 72 h", "procedure,_shortened": "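Single-concentration viability screen using CCK-8. Cells were seeded at 3000/well and treated for 72 h. A450 read after 1-4 h with reagent. Percent inhibition calculated against untreated control and blank wells as (Ac−As)/(Ac−Ab)×100%.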"}, "NCI-H1299": {"tested_on": "NCI-H1299", "assay": "Induction of cell cycle arrest in human H1299 cells assessed as increase in accumulation of cells at G2/M phase at 1 uM after 24 hrs by propidium iodide/RNase staining based flow cytometric analysis (reference value: 19%)", "type": "functional", "procedure,_shortened": "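A549 and H1299 plated at 5×10^5 cells/mL in 6-well plates, treated after adherence for 24 h. Washed with PBS, fixed overnight in ice-cold 75% ethanol, stained with propidium iodide plus RNase A for 30 min at 37 °C, analysed by flow cytometry for phase distribution. Means ± SD, three independent experiments.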"}, "A549 [1]": {"tested_on": "A549", "assay": "Induction of apoptosis in human A549 cells assessed as early apoptotic cells at 0.25 uM after 48 hrs by AnnexinV-FITC/PI staining-based flow cytometric analysis (reference value: 2.91%)", "type": "functional"}, "A549 [2]": {"tested_on": "A549", "assay": "Down regulation of CDK9 expression in human A549 cells at 0.25 to 1 uM after 24 hrs by Western blot analysis", "type": "functional, cell-based", "procedure,_shortened": "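A549 and H1299 cells treated for 24 h with serial dilutions alongside a DMSO control. Protein extracts resolved and immunoblotted.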"}, "[3]": {"biological_target": "Activin receptor type-1-like (Homo sapiens) (UniProt P37023)", "sequence (P37023 whole entry)": "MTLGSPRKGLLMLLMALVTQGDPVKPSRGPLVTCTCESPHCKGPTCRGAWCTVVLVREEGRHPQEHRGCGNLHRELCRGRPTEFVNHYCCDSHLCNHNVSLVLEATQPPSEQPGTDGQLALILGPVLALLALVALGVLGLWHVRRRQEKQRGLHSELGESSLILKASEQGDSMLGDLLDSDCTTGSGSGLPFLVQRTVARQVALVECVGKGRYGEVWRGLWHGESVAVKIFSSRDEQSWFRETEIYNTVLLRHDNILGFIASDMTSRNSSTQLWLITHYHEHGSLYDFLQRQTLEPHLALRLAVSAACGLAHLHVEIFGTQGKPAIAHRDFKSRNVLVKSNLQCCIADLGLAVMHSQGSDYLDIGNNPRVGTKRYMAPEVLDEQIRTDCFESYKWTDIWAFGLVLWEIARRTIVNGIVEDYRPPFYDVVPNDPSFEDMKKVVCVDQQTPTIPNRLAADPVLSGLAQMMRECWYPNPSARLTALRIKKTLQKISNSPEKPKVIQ", "assay": "Inhibition of recombinant human ALK1 (142 to end residues) at 1 uM using casein as substrate measured after 40 mins in presence of [gamma33P]ATP by scintillation counting method relative to control"}, "[4]": {"biological_target": "Calcium/calmodulin-dependent protein kinase type II subunit beta (Homo sapiens) (UniProt Q13554)", "assay": "Inhibition of recombinant human CaMK2 beta (1 to 315 resiudes) at 1 uM using calmodulin as substrate measured after 40 mins in presence of [gamma33P]ATP by scintillation counting method relative to control"}, "[5]": {"tested_on": "Hepatocyte growth factor receptor (Homo sapiens), P08581 [D1228N]", "assay": "Inhibition of recombinant human MET A1209G/V1290L/D1246N mutant (974 to end residues) at 1 uM using KKKGQEEEYVFIE as substrate measured after 40 mins in presence of [gamma33P]ATP by scintillation counting method relative to control"}, "[6]": {"biological_target": "Mitogen-activated protein kinase kinase kinase 9 (Homo sapiens) (UniProt P80192)", "sequence (P80192 whole entry, looked up, the tested form may be a part)": "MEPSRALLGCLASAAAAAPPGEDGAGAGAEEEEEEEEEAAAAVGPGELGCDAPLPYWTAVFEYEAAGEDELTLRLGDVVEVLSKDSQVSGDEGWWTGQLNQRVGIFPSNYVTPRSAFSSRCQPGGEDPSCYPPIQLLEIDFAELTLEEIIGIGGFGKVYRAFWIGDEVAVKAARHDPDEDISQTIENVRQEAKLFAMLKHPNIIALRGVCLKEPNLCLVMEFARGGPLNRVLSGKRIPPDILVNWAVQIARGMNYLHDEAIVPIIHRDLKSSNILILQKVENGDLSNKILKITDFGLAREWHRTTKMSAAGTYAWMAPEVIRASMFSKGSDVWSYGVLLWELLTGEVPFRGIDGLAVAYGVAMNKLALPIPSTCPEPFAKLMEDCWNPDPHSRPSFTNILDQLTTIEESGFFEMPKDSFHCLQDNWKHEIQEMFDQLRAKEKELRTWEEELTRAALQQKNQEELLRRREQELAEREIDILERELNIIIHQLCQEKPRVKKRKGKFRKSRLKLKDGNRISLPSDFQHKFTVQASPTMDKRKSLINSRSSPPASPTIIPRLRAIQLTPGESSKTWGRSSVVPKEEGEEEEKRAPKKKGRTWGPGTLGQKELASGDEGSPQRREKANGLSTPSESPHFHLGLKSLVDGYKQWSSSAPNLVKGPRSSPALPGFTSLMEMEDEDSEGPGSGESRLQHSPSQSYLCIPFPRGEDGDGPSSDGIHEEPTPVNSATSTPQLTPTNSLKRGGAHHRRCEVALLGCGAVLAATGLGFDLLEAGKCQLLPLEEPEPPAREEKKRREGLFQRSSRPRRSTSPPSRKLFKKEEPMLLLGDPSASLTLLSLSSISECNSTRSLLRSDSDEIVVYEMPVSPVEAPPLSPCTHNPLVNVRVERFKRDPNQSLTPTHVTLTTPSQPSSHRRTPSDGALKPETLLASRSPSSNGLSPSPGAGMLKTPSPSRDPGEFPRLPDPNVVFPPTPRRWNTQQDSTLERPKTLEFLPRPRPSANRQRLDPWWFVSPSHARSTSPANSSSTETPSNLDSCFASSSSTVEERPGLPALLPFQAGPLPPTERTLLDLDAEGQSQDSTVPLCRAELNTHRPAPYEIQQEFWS", "assay": "Inhibition of recombinant human MLK1 (134 to 414 residues) at 1 uM using casein as substrate measured after 40 mins in presence of [gamma33P]ATP by scintillation counting method relative to control"}, "[7]": {"biological_target": "MAPK/MAK/MRK overlapping kinase (Homo sapiens) (UniProt Q9UQ07)", "sequence (Q9UQ07 whole entry, the tested form may be a part)": "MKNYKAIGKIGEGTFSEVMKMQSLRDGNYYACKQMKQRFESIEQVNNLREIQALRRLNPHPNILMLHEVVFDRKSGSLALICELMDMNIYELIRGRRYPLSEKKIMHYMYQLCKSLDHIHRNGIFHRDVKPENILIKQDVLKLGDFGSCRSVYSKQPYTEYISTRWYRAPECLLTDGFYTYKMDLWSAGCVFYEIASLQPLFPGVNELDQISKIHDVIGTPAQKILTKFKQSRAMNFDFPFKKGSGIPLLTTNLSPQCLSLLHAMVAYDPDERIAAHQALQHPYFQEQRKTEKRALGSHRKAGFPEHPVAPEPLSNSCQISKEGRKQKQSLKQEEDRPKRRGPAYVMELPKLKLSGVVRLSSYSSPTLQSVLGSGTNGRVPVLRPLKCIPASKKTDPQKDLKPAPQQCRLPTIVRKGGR", "assay": "Inhibition of recombinant human MOK (1 to 343 residues) at 1 uM using RSRSRSRSRSRSRSR as substrate measured after 40 mins in presence of [gamma33P]ATP by scintillation counting method relative to control"}, "[8]": {"biological_target": "Serine/threonine-protein kinase MRCK beta (Homo sapiens) (UniProt Q9Y5S2)", "assay": "Inhibition of recombinant human MRCKbeta (1 to 473 residues) at 1 uM using KKRNRTLTV as substrate measured after 40 mins in presence of [gamma33P]ATP by scintillation counting method relative to control"}, "[9]": {"biological_target": "Cyclin-dependent kinase 5/CDK5 activator 1 (Homo sapiens) (UniProt Q00535+Q15078)", "assay": "Inhibition of recombinant full-length human CDK5/p35 at 1 uM using Histone H1 as substrate measured after 40 mins in presence of [gamma33P]ATP by scintillation counting method relative to control", "type": "protein-complex assay"}, "[10]": {"biological_target": "Serine/threonine-protein kinase PAK 1 (Homo sapiens) (UniProt Q13153)", "assay": "Inhibition of recombinant human PAK1 (150 to end residues) at 1 uM using RRRLSFAEPG as substrate measured after 40 mins in presence of [gamma33P]ATP by scintillation counting method relative to control"}, "[11]": {"biological_target": "Dual specificity tyrosine-phosphorylation-regulated kinase 2 (Homo sapiens) (UniProt Q92630)", "sequence (Q92630 whole entry)": "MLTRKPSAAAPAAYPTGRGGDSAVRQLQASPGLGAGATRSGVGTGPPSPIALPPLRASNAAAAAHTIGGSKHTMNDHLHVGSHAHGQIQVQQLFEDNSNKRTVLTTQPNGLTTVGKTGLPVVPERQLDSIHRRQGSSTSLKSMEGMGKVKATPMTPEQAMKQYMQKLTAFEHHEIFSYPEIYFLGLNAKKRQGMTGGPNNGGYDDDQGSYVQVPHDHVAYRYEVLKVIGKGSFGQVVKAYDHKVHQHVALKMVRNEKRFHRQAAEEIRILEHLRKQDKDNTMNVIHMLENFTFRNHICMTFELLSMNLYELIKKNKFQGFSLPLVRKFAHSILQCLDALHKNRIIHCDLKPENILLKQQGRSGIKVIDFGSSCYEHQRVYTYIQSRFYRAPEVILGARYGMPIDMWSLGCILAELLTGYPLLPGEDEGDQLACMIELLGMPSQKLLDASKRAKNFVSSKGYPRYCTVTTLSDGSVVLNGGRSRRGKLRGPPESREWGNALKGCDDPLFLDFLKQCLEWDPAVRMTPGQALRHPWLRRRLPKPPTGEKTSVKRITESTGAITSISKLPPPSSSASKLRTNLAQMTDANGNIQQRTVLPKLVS", "assay": "Inhibition of recombinant full-length human DYRK2 at 1 uM using casein as substrate measured after 40 mins in presence of [gamma33P]ATP by scintillation counting method relative to control"}, "[12]": {"tested_on": "Serine/threonine-protein kinase N1 (Homo sapiens), Q16512 [V901I]", "assay": "Inhibition of human PRK1 V901I mutant (498 to end residues) at 1 uM using KKLNRTLSFAEPG as substrate measured after 40 mins in presence of [gamma33P]ATP by scintillation counting method relative to control", "procedure,_shortened": "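Percent inhibition of kinase activity at a single compound concentration, measured by the outsourced Eurofins KinaseProfiler panel. Values are the mean of two independent experiments.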"}, "[13]": {"tested_on": "Serine/threonine-protein kinase Sgk2 (Homo sapiens), Q9HBY8 [S416D]", "sequence (Q9HBY8 1-367 with tags or gaps S416D)": "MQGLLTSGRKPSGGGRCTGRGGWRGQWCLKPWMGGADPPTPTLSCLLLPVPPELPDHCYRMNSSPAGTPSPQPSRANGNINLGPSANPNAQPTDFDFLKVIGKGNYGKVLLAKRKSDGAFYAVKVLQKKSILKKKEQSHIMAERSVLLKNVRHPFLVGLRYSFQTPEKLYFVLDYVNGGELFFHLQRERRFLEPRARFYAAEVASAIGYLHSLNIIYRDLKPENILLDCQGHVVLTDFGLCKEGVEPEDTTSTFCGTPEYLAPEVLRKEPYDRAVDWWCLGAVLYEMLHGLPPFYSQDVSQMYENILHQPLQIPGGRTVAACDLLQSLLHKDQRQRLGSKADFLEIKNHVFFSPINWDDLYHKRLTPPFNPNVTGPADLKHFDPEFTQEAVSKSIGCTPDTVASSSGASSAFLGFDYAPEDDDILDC", "assay": "Inhibition of recombinant human SGK2 S416D mutant (54 to end residues) at 1 uM using GRPRTSSFAEGKK as substrate measured after 40 mins in presence of [gamma33P]ATP by scintillation counting method relative to control"}, "[14]": {"tested_on": "Macrophage colony-stimulating factor 1 receptor (Homo sapiens), P07333 [Y969C]", "sequence (P07333 whole entry Y969C)": "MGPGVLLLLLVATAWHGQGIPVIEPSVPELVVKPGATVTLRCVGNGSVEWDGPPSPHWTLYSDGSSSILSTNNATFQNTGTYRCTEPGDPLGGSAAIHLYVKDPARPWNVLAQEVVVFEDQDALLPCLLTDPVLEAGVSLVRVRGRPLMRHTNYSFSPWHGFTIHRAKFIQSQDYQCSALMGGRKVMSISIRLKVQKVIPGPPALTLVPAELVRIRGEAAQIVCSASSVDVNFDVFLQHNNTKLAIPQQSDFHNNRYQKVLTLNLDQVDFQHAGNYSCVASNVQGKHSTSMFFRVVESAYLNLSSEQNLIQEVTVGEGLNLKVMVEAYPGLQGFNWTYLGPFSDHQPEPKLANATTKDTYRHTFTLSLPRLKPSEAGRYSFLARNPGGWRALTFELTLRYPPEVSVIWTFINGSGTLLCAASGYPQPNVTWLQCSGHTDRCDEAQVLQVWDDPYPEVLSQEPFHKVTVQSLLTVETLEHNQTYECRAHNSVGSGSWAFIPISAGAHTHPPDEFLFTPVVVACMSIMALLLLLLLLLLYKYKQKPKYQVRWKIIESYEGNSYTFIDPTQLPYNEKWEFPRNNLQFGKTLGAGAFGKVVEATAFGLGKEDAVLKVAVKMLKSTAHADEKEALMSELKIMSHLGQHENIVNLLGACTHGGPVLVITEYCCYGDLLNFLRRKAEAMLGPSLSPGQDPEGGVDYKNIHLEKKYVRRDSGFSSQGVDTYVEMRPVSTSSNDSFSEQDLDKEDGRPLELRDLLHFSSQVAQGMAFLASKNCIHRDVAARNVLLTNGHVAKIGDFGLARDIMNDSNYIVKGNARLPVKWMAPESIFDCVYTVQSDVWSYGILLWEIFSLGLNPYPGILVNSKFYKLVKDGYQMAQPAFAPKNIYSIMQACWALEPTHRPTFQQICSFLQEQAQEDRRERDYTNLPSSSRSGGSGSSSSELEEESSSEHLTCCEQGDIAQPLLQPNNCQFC", "assay": "Inhibition of recombinant human Fms (538 to end residues) Y969C mutant at 1 uM using EEEEYEEEEEEYYIIEEEEEEYEEEEEEYYEEEEEEKKKK as substrate measured after 40 mins in presence of [gamma33P]ATP by scintillation counting method relative to control"}, "[15]": {"tested_on": "Angiopoietin-1 receptor (Homo sapiens), Q02763 [Q939H,Q940H,R849W]", "assay": "Inhibition of human Tie2 Q939H/Q940H/R849W mutant (771 to end residues) at 1 uM using EFPIYDFLPAKKK as substrate measured after 40 mins in presence of [gamma33P]ATP by scintillation counting method relative to control", "procedure,_shortened": "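Single-point inhibition at 1 µM was measured in the Eurofins KinaseProfiler panel. Values are the mean of two independent experiments.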"}, "[16]": {"biological_target": "Serine/threonine-protein kinase ULK1 (Homo sapiens) (UniProt O75385)", "assay": "Inhibition of human ULK1 (1 to 314 residues) at 1 uM using casein as substrate measured after 40 mins in presence of [gamma33P]ATP by scintillation counting method relative to control"}, "[17]": {"biological_target": "Leukocyte tyrosine kinase receptor (Homo sapiens) (UniProt P29376)", "sequence (P29376 whole entry)": "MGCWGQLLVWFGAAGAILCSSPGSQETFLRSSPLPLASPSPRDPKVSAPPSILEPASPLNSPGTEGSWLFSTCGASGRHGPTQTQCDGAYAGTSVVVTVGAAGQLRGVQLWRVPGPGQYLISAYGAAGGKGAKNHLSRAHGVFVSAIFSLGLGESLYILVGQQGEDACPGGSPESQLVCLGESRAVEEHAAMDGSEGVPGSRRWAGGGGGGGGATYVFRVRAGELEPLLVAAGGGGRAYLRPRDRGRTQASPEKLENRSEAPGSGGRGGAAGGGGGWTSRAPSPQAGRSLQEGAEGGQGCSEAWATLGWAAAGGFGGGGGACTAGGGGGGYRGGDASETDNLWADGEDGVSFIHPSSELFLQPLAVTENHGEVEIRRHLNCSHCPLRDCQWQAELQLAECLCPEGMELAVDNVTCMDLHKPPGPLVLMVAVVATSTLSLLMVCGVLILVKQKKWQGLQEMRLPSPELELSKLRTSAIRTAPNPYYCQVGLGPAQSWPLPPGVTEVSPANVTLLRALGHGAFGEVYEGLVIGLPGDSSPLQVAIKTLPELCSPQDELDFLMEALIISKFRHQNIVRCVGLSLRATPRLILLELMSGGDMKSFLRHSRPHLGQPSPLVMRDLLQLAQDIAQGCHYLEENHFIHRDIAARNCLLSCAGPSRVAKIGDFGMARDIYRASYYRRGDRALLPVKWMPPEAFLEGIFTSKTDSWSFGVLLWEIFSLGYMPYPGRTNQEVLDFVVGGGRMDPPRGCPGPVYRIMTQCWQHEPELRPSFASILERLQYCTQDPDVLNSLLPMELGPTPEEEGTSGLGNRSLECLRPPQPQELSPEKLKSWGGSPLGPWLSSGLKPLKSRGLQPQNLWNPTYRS", "assay": "Inhibition of recombinant human LTK (450 to end residues) at 1 uM using GEEPLYWSFPAKKK as substrate measured after 40 mins in presence of [gamma33P]ATP by scintillation counting method relative to control"}, "[18]": {"tested_on": "PI3-kinase p110-alpha/p85-alpha (Homo sapiens), P27986+P42336 [E542K]", "assay": "Inhibition of recombinant full-length human PI3K p110alpha/p85alpha E542K mutant at 1 uM using phosphatidylinositol-4, 5-bisphosphate as substrate measured after 40 mins by HTRF assay relative to control"}}, "note": "Calls of active or inactive are those of the source. The rule behind the calls is not given here.", "data": [{"smiles": "CN(C)C(=O)c1cc2cnc(Nc3ccc(NC(=O)CCCCCCCN=C=S)cc3)nc2n1C1CCCC1", "values": [{"measurement": "inhibition at 0.5 µM", "setting": "MCF7", "value": 62, "unit": "%"}, {"measurement": "Activity", "setting": "NCI-H1299", "value": 34.4, "unit": "%"}, {"measurement": "Activity", "setting": "A549 [1]", "value": 1.76, "unit": "%"}, {"measurement": "Activity", "setting": "A549 [2]", "value": "inactive"}, {"measurement": "inhibition", "setting": "[3]", "value": -5, "unit": "%"}, {"measurement": "inhibition", "setting": "[4]", "value": 29, "unit": "%"}, {"measurement": "inhibition", "setting": "[5]", "value": 65, "unit": "%"}, {"measurement": "inhibition", "setting": "[6]", "value": 34, "unit": "%"}, {"measurement": "inhibition", "setting": "[7]", "value": 21, "unit": "%"}, {"measurement": "inhibition", "setting": "[8]", "value": 7, "unit": "%"}, {"measurement": "inhibition", "setting": "[9]", "value": 59, "unit": "%"}, {"measurement": "inhibition", "setting": "[10]", "value": -5, "unit": "%"}, {"measurement": "inhibition", "setting": "[11]", "value": -1, "unit": "%"}, {"measurement": "inhibition", "setting": "[12]", "value": 3, "unit": "%"}, {"measurement": "inhibition", "setting": "[13]", "value": 14, "unit": "%"}, {"measurement": "inhibition", "setting": "[14]", "value": 40, "unit": "%"}, {"measurement": "inhibition", "setting": "[15]", "value": 12, "unit": "%"}, {"measurement": "inhibition", "setting": "[16]", "value": -3, "unit": "%"}, {"measurement": "inhibition", "setting": "[17]", "value": 33, "unit": "%"}, {"measurement": "inhibition", "setting": "[18]", "value": 10, "unit": "%"}]}]}
